Test results reported in ChEMBL document CHEMBL3271997, “Reactions of 2-acyloxyisobutyryl halides with nucleosides. 6. Synthesis and biological evaluation of some 3'-acyl derivatives of 2,2'-anhydro-1-(beta-D-arabinofuranosyl)cytosine hydrochloride” (J Med Chem, 1976).
Active and inactive are the calls of the source. The calls are words filed in the database; no cut-off is given here.

Legend:
[1] = test system: Measles morbillivirus; experiment: Antiviral activity against Measles virus infected in African green monkey BGM cells after 5 days by pulp disk diffusion assay; format: functional, organism-based
Outline: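 Preliminary pulp disk diffusion screen. BGM cells were infected with 200 pfu of measles virus. A filter paper disk impregnated with 50 μg of compound was applied. Activity was scored as the diameter of the zone of plaque inhibition on day 5.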

[2] = test system: L1210; experiment: Antitumor activity against mouse L1210 cells allografted in BDF1 mouse assessed as increase in life span at 2000 mg/kg, ip administered as single dose 24 hrs post-implantation measured up to 30 days relative to control; format: functional; settings: route intraperitoneal
Outline: (§1)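 BDF1 mice inoculated ip with 1-2 × 10⁵ L1210 cells; 24 h later a single ip dose given as solution or suspension in aqueous 0.9% NaCl, 0.4% polysorbate 80, 0.5% low-viscosity sodium carboxymethylcellulose, 0.9% benzyl alcohol. Mice held on normal diet for 30 days. Groups of eight to ten animals; percent increase in life span versus untreated infected controls, with 30-day survivors counted.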

[3] = test system: HeLa; experiment: Cytotoxicity against human HeLa cells after 48 hrs by Coulter counting analysis; format: functional; settings: read-out: ED50 (the source's name)
Outline: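 HeLa cells (10⁵) were grown for 2 days at 37° in MEM with 10% bovine serum. The medium was then replaced with fresh medium containing serial compound dilutions. After 48 h, cells were dispersed with 0.02% trypsin and 0.04% versene and counted on a Coulter counter. The result is expressed as ED50 in μg/ml.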

[4] = test system: L1210; experiment: Antitumor activity against mouse L1210 cells allografted in BDF1 mouse assessed as increase in life span at 1000 mg/kg, ip administered as single dose 24 hrs post-implantation measured up to 30 days relative to control; format: functional; settings: route intraperitoneal; outline: as §1
[5] = test system: unidentified influenza virus; experiment: Antiviral activity against Influenza virus […] infected in monkey LLC-MK2 cells after 5 days by pulp disk diffusion assay; format: functional, organism-based
Outline: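 Pulp disk diffusion screen: LLCMK2 cells infected with 200 pfu influenza Ao/WSN in presence of trypsin; filter paper disk loaded with 50 μg compound; antiviral activity read as diameter of plaque-inhibition zone on day 5.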

[6] = test system: BGM; experiment: Antiviral activity against Poliovirus type 1 Mahoney infected in African green monkey BGM cells after 5 days by pulp disk diffusion assay; format: functional, cell-based; settings: Human poliovirus 1 Mahoney
Outline: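 Pulp disk diffusion screen: BGM African green monkey kidney cells infected with 200 pfu Mahoney type I poliovirus; filter paper disk loaded with 50 μg compound; antiviral activity read as diameter of plaque-inhibition zone on day 5.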

[7] = test system: L1210; experiment: Antitumor activity against mouse L1210 cells allografted in BDF1 mouse assessed as survival at 500 mg/kg, ip administered as single dose 24 hrs post-implantation after 30 days; format: functional, organism-based; set-up: dose 500 mg/kg
Outline: (§2)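 BDF1 mice were inoculated ip with 1-2 × 10⁵ L1210 cells. After 24 h, one ip dose was given as a solution or suspension in aqueous 0.9% NaCl, 0.4% polysorbate 80, 0.5% low-viscosity Na carboxymethylcellulose and 0.9% benzyl alcohol. Mice were followed for 30 days, with 8-10 per group. The read-out is % increase in life span versus infected controls, plus the count of 30-day survivors.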

[8] = test system: Mus musculus; experiment: Toxicity in BDF1 mouse allografted with mouse L1210 cells at 3000 mg/kg, ip; format: organism-based; set-up: dose 3000 mg/kg, route intraperitoneal; settings: in vivo; outline: as §2
[9] = test system: Vaccinia virus; experiment: Antiviral activity against Vaccinia virus IHD infected in African green monkey BGM cells after 6 days by plaque reduction assay; format: functional; settings: Orthopoxvirus vaccinia, 144 h, read-out: ED50 (the source's name)
[10] = test system: Herpesviridae sp.; experiment: Antiviral activity against Herpes simplex virus HF infected in African green monkey BGM cells after 6 days by plaque reduction assay; format: functional; settings: 144 h, read-out: ED50 (the source's name)
Outline: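 Quantitative plaque reduction assay. Confluent BGM monolayers were infected with 100-200 pfu of HSV (HF strain) and overlaid with 1.25% agar in MEM with 2.0% bovine serum containing graded compound concentrations. A second overlay with neutral red (1:20000) was added on day 4, and plaques were counted on day 6. ED50, the μM concentration giving 50% plaque reduction, was taken from a probability plot of % inhibition against concentration.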

[11] = test system: L1210; experiment: Antitumor activity against mouse L1210 cells allografted in BDF1 mouse assessed as survival at 1000 mg/kg, ip administered as single dose 24 hrs post-implantation after 30 days; format: functional, organism-based; set-up: dose 1000 mg/kg; outline: as §2
[12] = test system: L1210; experiment: Antitumor activity against mouse L1210 cells allografted in BDF1 mouse assessed as increase in life span at 200 mg/kg, ip administered as single dose 24 hrs post-implantation measured up to 30 days relative to control; format: functional; settings: route intraperitoneal; outline: as §1
[13] = test system: L1210; experiment: Antitumor activity against mouse L1210 cells allografted in BDF1 mouse assessed as survival at 200 mg/kg, ip administered as single dose 24 hrs post-implantation after 30 days; format: functional, organism-based; set-up: dose 200 mg/kg; outline: as §2
[14] = test system: Mus musculus; experiment: Toxicity in BDF1 mouse allografted with mouse L1210 cells assessed as reduction in average life span at 1000 mg/kg, ip administered as single dose 24 hrs post-implantation measured up to 30 days relative to control; format: organism-based; set-up: dose 1000 mg/kg, route intraperitoneal; settings: in vivo; outline: as §2
[15] = test system: Mus musculus; experiment: Toxicity in BDF1 mouse allografted with mouse L1210 cells assessed as reduction in survival at 1000 mg/kg, ip administered as single dose 24 hrs post-implantation measured up to 30 days relative to control; format: organism-based; set-up: dose 1000 mg/kg, route intraperitoneal; settings: in vivo; outline: as §1
[16] = test system: L1210; experiment: Antitumor activity against mouse L1210 cells allografted in BDF1 mouse assessed as increase in life span at 500 mg/kg, sc administered 10 days prior to infection relative to control; format: functional; settings: route subcutaneous
Outline: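 Single subcutaneous dose given 10 days before infection of mice with L1210 cells; activity expressed as percent increase in life span relative to untreated controls.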

[17] = Half life in human; format: ADME, organism-based; settings: in vivo
[18] = test system: Mus musculus; experiment: Toxicity in BDF1 mouse allografted with mouse L1210 cells assessed as reduction in survival at 200 mg/kg, ip administered as single dose 24 hrs post-implantation measured up to 30 days relative to control; format: organism-based; set-up: dose 200 mg/kg, route intraperitoneal; settings: in vivo; outline: as §1
[19] = test system: Mus musculus; experiment: Toxicity in BDF1 mouse allografted with mouse L1210 cells assessed as reduction in average life span at 200 mg/kg, ip administered as single dose 24 hrs post-implantation measured up to 30 days relative to control; format: organism-based; set-up: dose 200 mg/kg, route intraperitoneal; settings: in vivo; outline: as §2
[20] = test system: Mus musculus; experiment: Toxicity in BDF1 mouse allografted with mouse L1210 cells assessed as reduction in average life span at 500 mg/kg, ip administered as single dose 24 hrs post-implantation measured up to 30 days relative to control; format: organism-based; set-up: dose 500 mg/kg, route intraperitoneal; settings: in vivo; outline: as §2
[21] = test system: Mus musculus; experiment: Toxicity in BDF1 mouse allografted with mouse L1210 cells assessed as reduction in survival at 500 mg/kg, ip administered as single dose 24 hrs post-implantation measured up to 30 days relative to control; format: organism-based; set-up: dose 500 mg/kg, route intraperitoneal; settings: in vivo; outline: as §1

SMILES	EC50 [3]	EC50 [9]	EC50 [10]	ILS at 200 mg/kg [12]	Activity [13]	other results
Cl.N=c1ccn2c(n1)O[C@H]1[C@H](O)[C@@H](CO)O[C@H]12 [ANCITABINE HYDROCHLORIDE]	0.05 µg/mL	410 nM	700 nM	25%	inactive	Activity [1]: inactive; ILS at 2000 mg/kg [2]: > 151%; ILS at 1000 mg/kg [4]: 89%; Activity [5]: inactive; Activity [6]: inactive; Activity [7]: inactive; Activity [8]: Toxic; Activity [11]: inactive
CCCCCCCCCC(=O)O[C@H]1[C@@H]2Oc3nc(=N)ccn3[C@@H]2O[C@@H]1CO.Cl	0.2 µg/mL	150 nM	1050 nM	35%	inactive	
CCCCCCCCCCCCCCCC(=O)O[C@H]1[C@@H]2Oc3nc(=N)ccn3[C@@H]2O[C@@H]1CO.Cl	0.2 µg/mL	1200 nM	5500 nM	> 191%		ILS [14]: -20%; Activity [15]: Toxic
CCC(=O)O[C@H]1[C@@H]2Oc3nc(=N)ccn3[C@@H]2O[C@@H]1CO.Cl	0.1 µg/mL	600 nM	2550 nM	29%	inactive	
CCCC(=O)O[C@H]1[C@@H]2Oc3nc(=N)ccn3[C@@H]2O[C@@H]1CO.Cl	0.12 µg/mL	590 nM	2050 nM	30%	inactive	
CC(=O)O[C@H]1[C@@H]2Oc3nc(=N)ccn3[C@@H]2O[C@@H]1CO.Cl	0.18 µg/mL	730 nM	2250 nM	37%	inactive	ILS at 1000 mg/kg [4]: 87%; Activity [11]: inactive
C=CCCCCCCCCC(=O)O[C@H]1[C@@H]2Oc3nc(=N)ccn3[C@@H]2O[C@@H]1CO.Cl	0.05 µg/mL	510 nM	1200 nM	38%	inactive	
CCCCCCCCCCCCCCCCCCCCCC(=O)O[C@H]1[C@@H]2Oc3nc(=N)ccn3[C@@H]2O[C@@H]1CO.Cl	0.38 µg/mL	18500 nM	> 30000 nM	> 169%		ILS at 1000 mg/kg [4]: > 240%
CCCCCCCCCCCC(=O)O[C@H]1[C@@H]2Oc3nc(=N)ccn3[C@@H]2O[C@@H]1CO.Cl	0.1 µg/mL	640 nM	640 nM	40%	inactive	
CCCCCC(=O)O[C@H]1[C@@H]2Oc3nc(=N)ccn3[C@@H]2O[C@@H]1CO.Cl	0.1 µg/mL	230 nM	1550 nM	40%	inactive	
CCCCCCCC/C=C\CCCCCCCCCCCC(=O)O[C@H]1[C@@H]2Oc3nc(=N)ccn3[C@@H]2O[C@@H]1CO.Cl	0.18 µg/mL	30000 nM	> 30000 nM	> 269%		
CCCCCCCCCCCCCC(=O)O[C@H]1[C@@H]2Oc3nc(=N)ccn3[C@@H]2O[C@@H]1CO.Cl	0.2 µg/mL	340 nM	1350 nM	100%	inactive	ILS at 1000 mg/kg [4]: > 280%; ILS at 500 mg/kg [16]: 64%; Activity [11]: Active
CC(C)C(=O)O[C@H]1[C@@H]2Oc3nc(=N)ccn3[C@@H]2O[C@@H]1CO.Cl	0.2 µg/mL	1550 nM	8800 nM	22%	inactive	
CCCCCCCC/C=C\CCCCCCCC(=O)O[C@H]1[C@@H]2Oc3nc(=N)ccn3[C@@H]2O[C@@H]1CO.Cl	0.08 µg/mL	670 nM	1200 nM	72%	inactive	
CCCCCCCCCCC(=O)O[C@H]1[C@@H]2Oc3nc(=N)ccn3[C@@H]2O[C@@H]1CO.Cl	0.06 µg/mL	190 nM	460 nM	87%	inactive	
CCCCCCCC/C=C/CCCCCCCC(=O)O[C@H]1[C@@H]2Oc3nc(=N)ccn3[C@@H]2O[C@@H]1CO.Cl	0.09 µg/mL	900 nM	1900 nM	> 162%		
Cl.N=c1ccn2c(n1)O[C@H]1[C@H](OC(=O)Cc3ccccc3)[C@@H](CO)O[C@H]12	0.07 µg/mL	560 nM	560 nM	33%	inactive	
Nc1ccn([C@@H]2O[C@H](CO)[C@@H](O)[C@@H]2O)c(=O)n1 [CYTARABINE]						half-life [17]: 12 min
Cl.N=c1ccn2c(n1)O[C@H]1[C@H](OC(=O)c3ccccc3)[C@@H](CO)O[C@H]12	0.2 µg/mL	5900 nM	8200 nM	17%	inactive	
CCCCCCC/C=C/C(=O)O[C@H]1[C@@H]2Oc3nc(=N)ccn3[C@@H]2O[C@@H]1CO.Cl	0.06 µg/mL	150 nM	210 nM			Activity [18]: Toxic; ILS [19]: -83%
CCCCCCCCCCCCCCCCCC(=O)O[C@H]1[C@@H]2Oc3nc(=N)ccn3[C@@H]2O[C@@H]1CO.Cl	0.22 µg/mL	1600 nM	5450 nM	115%	inactive	ILS at 1000 mg/kg [4]: > 257%; Activity [11]: Active
CCCCCCCC(=O)O[C@H]1[C@@H]2Oc3nc(=N)ccn3[C@@H]2O[C@@H]1CO.Cl	0.1 µg/mL	190 nM	720 nM	34%		ILS [20]: -93%; ILS [14]: -100%; Activity [15]: Toxic; Activity [21]: Toxic
CCCCCCCCCCCCCCCCCCCC(=O)O[C@H]1[C@@H]2Oc3nc(=N)ccn3[C@@H]2O[C@@H]1CO.Cl	0.22 µg/mL	> 30000 nM	> 30000 nM	> 281%		ILS at 1000 mg/kg [4]: > 266%; Activity [11]: Active
CCCCCCCCC(=O)O[C@H]1[C@@H]2Oc3nc(=N)ccn3[C@@H]2O[C@@H]1CO.Cl	0.05 µg/mL	290 nM	400 nM	33%	inactive	
